According to ChEMBL document CHEMBL4680082 (J Med Chem, 2016):
Values joined by “and” are separate entries in the source; they are usually repeats but may differ in a detail not shown here. Equal entries are not always repeated. Active and inactive are the calls of the source. No cut-off for these calls is given here.

Key:
[1] = target: T1, 5-hydroxytryptamine receptor 2C (Homo sapiens) (UniProt P28335); assay: Agonist activity at human 5-HT2C INI receptor expressed in human Flp-In-293 cells assessed as increase in [3H]myo-inositol accumulation at 1 uM after 30 hrs; assay type: functional, cell-based; conditions: filed as partial agonist
T1 sequence (whole entry): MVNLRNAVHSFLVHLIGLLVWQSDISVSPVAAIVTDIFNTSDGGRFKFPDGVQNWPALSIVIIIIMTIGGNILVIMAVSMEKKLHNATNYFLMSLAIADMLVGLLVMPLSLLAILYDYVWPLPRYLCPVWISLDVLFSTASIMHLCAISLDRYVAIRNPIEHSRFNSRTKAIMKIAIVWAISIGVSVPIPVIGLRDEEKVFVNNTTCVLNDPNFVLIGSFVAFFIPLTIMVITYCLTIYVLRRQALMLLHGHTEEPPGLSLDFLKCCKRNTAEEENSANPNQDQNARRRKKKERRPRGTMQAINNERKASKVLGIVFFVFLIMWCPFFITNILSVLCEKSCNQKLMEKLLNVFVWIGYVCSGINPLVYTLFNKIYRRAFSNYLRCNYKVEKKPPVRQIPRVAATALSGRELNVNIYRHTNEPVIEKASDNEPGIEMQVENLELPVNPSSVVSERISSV
In short: (§1)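 PI hydrolysis: Flp-In-293 5-HT2C INI cells, 25,000/well, labelled 16-18 h with [3H]-myo-inositol (2 µCi/well) in inositol-free DMEM, washed. Drug (1 µM) in HBSS/HEPES pH 7.4 buffer for the indicated times (5 min to 40 h). LiCl (15 mM final) added 2 h before lysis with cold 50 mM formic acid at 4 °C overnight. [3H]-inositol phosphates captured on yttrium silicate beads and counted as CPM.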

[2] = target: T2, 5-hydroxytryptamine receptor 2A (Homo sapiens, UniProt P28223)
[3] = target: T1, 5-hydroxytryptamine receptor 2C (Homo sapiens); assay: Agonist activity at human 5-HT2C INI receptor expressed in human HEK293 cells assessed as induction of beta-arrestin-2 recruitment incubated for 20 hrs by Tango assay relative to 5HT; assay type: cell-based
In short: (§2)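 Tango assay in HTLA cells (HEK line expressing TEV-fused β-arrestin-2 and tTA-driven luciferase) transfected with 5-HT2C INI–tTA fusion carrying a TEV site. Cells were stimulated with the same dilutions used for FLIPR, 20 h at 37 °C and 5% CO2, then lysed with Bright-Glo for 20 min at room temperature and read by luminescence. Data normalized to % 5-HT and fitted sigmoidally; n = 3 in triplicate. Bias from log(Emax/EC50).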

[4] = target: T2, 5-hydroxytryptamine receptor 2A; assay: Agonist activity at human 5-HT2A receptor expressed in human Flp-In-293 cells assessed as induction of calcium flux incubated for 1 hr by Fluo-4 direct dye based FLIPR assay relative to 5-HT; assay type: functional, cell-based; conditions: filed as agonist
[5] = target: T1, 5-hydroxytryptamine receptor 2C (Homo sapiens); assay: Induction of Gq-mediated receptor desensitization at human 5-HT2C INI receptor expressed in human Flp-In-293 cells assessed as reduction in Emax for additional 5-HT-stimulated calcium flux at <1 uM pre-incubated for 30 mins followed by drug wash out (3 times) by Fluo-4 direct dye based FLIPR assay; assay type: functional, cell-based; conditions: dose microM <1, time 30.0 min
[6] = target: T1, 5-hydroxytryptamine receptor 2C (Homo sapiens); assay: Induction of Gq-mediated receptor desensitization at human 5-HT2C INI receptor expressed in human Flp-In-293 cells assessed as reduction in Emax for [3H]myo-inositol accumulation at 1 uM after 20 hrs; assay type: functional, cell-based; conditions: filed as partial agonist; in short: as §1
[7] = target: T1, 5-hydroxytryptamine receptor 2C (Homo sapiens); assay: Agonist activity at human 5-HT2C INI receptor expressed in human Flp-In-293 cells assessed as increase in [3H]myo-inositol accumulation at 1 uM measured up to 5 hrs; assay type: functional, cell-based; conditions: filed as partial agonist, time hrs <=5; in short: as §1
[8] = target: T3, 5-hydroxytryptamine receptor 2B (Homo sapiens, UniProt P41595); assay: Agonist activity at human 5-HT2B receptor expressed in human Flp-In-293 cells assessed as induction of calcium flux incubated for 1 hr by Fluo-4 direct dye based FLIPR assay relative to 5-HT; assay type: functional, cell-based; conditions: filed as agonist
[9] = target: T4, 5-hydroxytryptamine receptor 2C (Homo sapiens, UniProt P28335); assay: Agonist activity at human 5-HT2C INI receptor expressed in human HEK293 cells assessed as induction of beta-arrestin-2 recruitment incubated for 20 hrs by Tango assay; assay type: cell-based; in short: as §2
T4 sequence (P28335 whole entry): T1 sequence (whole entry)

[10] = target: T1, 5-hydroxytryptamine receptor 2C (Homo sapiens); assay: Agonist activity at human 5-HT2C receptor expressed in human Flp-In-293 cells assessed as induction of calcium flux incubated for 1 hr by Fluo-4 direct dye based FLIPR assay relative to 5-HT; assay type: functional, cell-based; conditions: filed as partial agonist
[11] = target: T1, 5-hydroxytryptamine receptor 2C (Homo sapiens); assay: Agonist activity at human 5-HT2C INI receptor expressed in human Flp-In-293 cells assessed as increase in [3H]myo-inositol accumulation at 1 uM after 90 mins; assay type: functional, cell-based; conditions: filed as partial agonist; in short: as §1
[12] = target: T1, 5-hydroxytryptamine receptor 2C (Homo sapiens); assay: Agonist activity at human 5-HT2C INI receptor expressed in human Flp-In-293 cells assessed as induction of calcium flux incubated for 1 hr by Fluo-4 direct dye based FLIPR assay relative to 5-HT; assay type: functional, cell-based
In short: (§3)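 Calcium flux in Flp-In-293 cells stably expressing the human 5-HT2C INI isoform, Fluo-4 Direct loading for 1 h at 37 °C. Drug dilutions identical to those in the parallel Tango assay, 300 s read at 1 read/s, normalized to % 5-HT. Triplicate, mean ± SEM (n = 3). Bias factors were calculated from change in relative activity, log(Emax/EC50).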

[13] = target: T1, 5-hydroxytryptamine receptor 2C (Homo sapiens); assay: Agonist activity at human 5-HT2C INI receptor expressed in human Flp-In-293 cells assessed as increase in [3H]myo-inositol accumulation at 1 uM after 5 mins; assay type: functional, cell-based; conditions: filed as partial agonist; in short: as §1
[14] = target: T3, 5-hydroxytryptamine receptor 2B
[15] = target: T4, 5-hydroxytryptamine receptor 2C
[16] = target: T4, 5-hydroxytryptamine receptor 2C; assay: Agonist activity at human 5-HT2C INI receptor expressed in human Flp-In-293 cells assessed as induction of calcium flux incubated for 1 hr by Fluo-4 direct dye based FLIPR assay; assay type: functional, cell-based; in short: as §3
[17] = target: T1, 5-hydroxytryptamine receptor 2C (Homo sapiens); assay: Bias factor, ratio of log(Emax/EC50) of lorcaserin to test compound for agonist activity at human 5-HT2C INI receptor expressed in human Flp-In-293 cells assessed as induction of calcium flux incubated for 1 hr by Fluo-4 direct dye based FLIPR assay; assay type: functional, cell-based; in short: as §3
[18] = target: T1, 5-hydroxytryptamine receptor 2C (Homo sapiens); assay: Agonist activity at human 5-HT2C INI receptor expressed in human HEK293 cells assessed as induction of beta-arrestin-2 recruitment by measuring log (Emax/EC50) incubated for 20 hrs by Tango assay relative to 5HT; assay type: cell-based; in short: as §2
[19] = target: T1, 5-hydroxytryptamine receptor 2C (Homo sapiens); assay: Bias factor, ratio of log(Emax/EC50) of lorcaserin to test compound for agonist activity at human 5-HT2C INI receptor expressed in human HEK293 cells assessed as induction of beta-arrestin-2 recruitment incubated for 20 hrs by Tango assay; assay type: cell-based; in short: as §2
[20] = target: T1, 5-hydroxytryptamine receptor 2C (Homo sapiens); assay: Agonist activity at human 5-HT2C INI receptor expressed in human Flp-In-293 cells assessed as induction of calcium flux by measuring log (Emax/EC50) incubated for 1 hr by Fluo-4 direct dye based FLIPR assay; assay type: functional, cell-based; in short: as §3

T3 sequence (P41595 whole entry): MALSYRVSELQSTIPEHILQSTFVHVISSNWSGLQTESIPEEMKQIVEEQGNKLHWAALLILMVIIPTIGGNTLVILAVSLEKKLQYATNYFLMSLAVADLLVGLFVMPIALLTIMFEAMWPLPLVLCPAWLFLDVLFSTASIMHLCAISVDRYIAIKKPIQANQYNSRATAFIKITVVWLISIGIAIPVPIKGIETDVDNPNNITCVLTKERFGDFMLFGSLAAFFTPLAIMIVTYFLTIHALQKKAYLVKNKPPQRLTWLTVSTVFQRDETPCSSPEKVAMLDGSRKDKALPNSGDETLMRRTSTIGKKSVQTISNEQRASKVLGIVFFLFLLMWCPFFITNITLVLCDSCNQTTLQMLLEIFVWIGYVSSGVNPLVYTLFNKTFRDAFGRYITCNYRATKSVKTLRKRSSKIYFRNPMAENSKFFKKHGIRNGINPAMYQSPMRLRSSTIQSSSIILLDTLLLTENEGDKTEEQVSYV
T2 sequence (P28223 whole entry): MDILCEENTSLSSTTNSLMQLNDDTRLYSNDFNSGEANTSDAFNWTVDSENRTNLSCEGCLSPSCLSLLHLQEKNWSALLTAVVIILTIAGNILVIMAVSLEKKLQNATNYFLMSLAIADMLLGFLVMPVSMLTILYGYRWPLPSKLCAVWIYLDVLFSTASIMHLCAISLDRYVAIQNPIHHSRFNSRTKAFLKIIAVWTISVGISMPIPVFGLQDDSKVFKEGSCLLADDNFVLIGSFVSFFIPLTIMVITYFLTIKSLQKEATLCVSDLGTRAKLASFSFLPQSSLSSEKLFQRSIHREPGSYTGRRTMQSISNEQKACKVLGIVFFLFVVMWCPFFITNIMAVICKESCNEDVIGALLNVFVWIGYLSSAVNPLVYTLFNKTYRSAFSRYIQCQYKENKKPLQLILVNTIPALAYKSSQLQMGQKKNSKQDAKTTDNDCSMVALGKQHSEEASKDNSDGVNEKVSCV

NC[C@H]1C[C@@H]1c1c(OCCF)ccc2occc12
Activity [1]: Dose-dependent effect
EC50 [2]: 22 nM
Emax [3]: 28%
Emax [4]: 98%
Activity [5]: inactive
Activity [6]: Active
Activity [7]: Active
Emax [8]: 103%
EC50 ([9]; read-out: EC50): 25 nM
Emax [10]: 97%
Activity [11]: Active
Emax ([12]; filed as partial agonist): 94%
Activity [13]: Active
EC50 [14]: 46 nM
EC50 [15]: 0.603 nM and 0.59 nM
EC50 [16]: 1.2 nM

C[C@H](N)Cn1ccc2cc(F)c(Cl)cc21
Ratio [17]: 0.3
Emax ([3]; filed as agonist): 87%
EC50 ([9]; read-out: EC50): 10 nM
EC50 ([9]; read-out: pEC50 (converted)): 10.7 nM
Emax ([12]; filed as agonist): 99%
log(ratio) [18]: 7.94
Ratio [19]: 3.3
log(ratio) [20]: 8.65
EC50 [16]: 2.2 nM
